Experimental data published in ChEMBL document CHEMBL1153633, “Synthesis and biological activity of alpha-galactosyl ceramide KRN7000 and galactosyl (alpha1-->2) galactosyl ceramide” (Bioorg Med Chem Lett, 2009).
Active and inactive are the calls of the source. The rule behind the calls is not given here.

How the values were obtained:
Assay type in all cases: functional, cell-based
RAW [1] = test: Activation of mouse DN32 cells in co-cultured with CD1d-transfected RAW cells assessed as IL-2 release after 16 hrs by ELISA
Procedure, shortened: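 Mouse iNKT hybridoma DN32 (5×10^4) co-cultured with 5×10^4 RAW cells, CD1d-transfected or untransfected, across a range of lipid concentrations; supernatant cytokines measured by ELISA at 16 h.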

[2] = Activation of human BM2a.3 cells co-cultured with CD1d-expressing U937 cells assessed as IFN-gamma release after 16 hrs by ELISA; conditions: U-937
Procedure, shortened: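 Human iNKT clone BM2a.3 (2.5×10^4) co-cultured with 2.5×10^4 U937 cells and a range of lipid concentrations; cytokines in culture supernatants measured by ELISA after 16 h.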

RAW [3] = test: Activation of mouse DN32 cells co-cultured with CD1d-transfected RAW cells assessed as IL-2 release at 100 ng/ml fixed and then pulsed for 3 hrs measured after 16 hrs by ELISA
Procedure, shortened: (§1)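 CD1d-transfected RAW cells were handled in one of two orders. In one, they were pulsed with 100 ng/ml lipid for 3 h, washed, then fixed with glutaraldehyde. In the other, they were fixed first, then pulsed for 3 h. 10^5 APC were co-cultured with 10^5 iNKT hybridoma cells for 16 h, and supernatant cytokines were measured by ELISA.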

RAW [4] = test: Activation of mouse DN32 cells co-cultured with CD1d-transfected RAW cells assessed as IL-2 release at 100 ng/ml pulsed for 3 hrs and then fixed measured after 16 hrs by ELISA; procedure, shortened: as §1
DN32 = test: Activation of mouse DN32 cells in co-cultured with plate bound antigen presenting cell free CD1d-FC fusion protein assessed as IL-2 release after 16 hrs by ELISA
Procedure, shortened: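 Plate-bound murine recombinant CD1d-Fc fusion protein loaded with lipid for 16 h, then washed; 5×10^4 iNKT hybridoma cells added per well, with no APC. Cytokines in culture supernatants measured by ELISA.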

CCCCCCCCCCCCCCCCCCCCCCCCCC(=O)N[C@@H](CO[C@H]1O[C@H](CO)[C@H](O)[C@H](O)[C@H]1O[C@H]1O[C@H](CO)[C@H](O)[C@H](O)[C@H]1O)[C@H](O)[C@H](O)CCCCCCCCCCCCCC
Activity (RAW [1]): Active | Activity [2]: Active | Activity (RAW [3]): inactive | Activity (RAW [4]): Active | Activity (DN32): inactive

CCCCCCCCCCCCCCCCCCCCCCCCCC(=O)N[C@@H](CO[C@H]1O[C@H](CO)[C@H](O)[C@H](O)[C@H]1O)[C@H](O)[C@H](O)CCCCCCCCCCCCCC
Activity (RAW [1]): Active | Activity [2]: Active | Activity (RAW [3]): Active | Activity (RAW [4]): Active | Activity (DN32): Active
